Tests used:
[1] = test system: L1210; assay: Inhibitory activity against murine leukemia L1210 cells; type: functional, cell-based; details: Mus musculus
[2] = Selectivity index is the ratio of IC50 to EC50 of F-MuLV.; type: functional
[3] = organism: Mus musculus; assay: Concentration that reduces Rauscher murine leukemia virus titer by 50%; type: functional, organism-based
In short: (§1)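 SC-1 cells (1 × 10^4/well) were pretreated with polybrene, infected 2 h at 37 °C with F-MuLV or R-MuLV in EMEM-5 with 8 µg/mL polybrene, washed, and refed with analogue for 72 h. They were then UV-irradiated and overlaid with XC cells (2 × 10^5) for 48 h, fixed and stained with crystal violet. Multinucleated cells were counted and EC50 was taken by linear regression versus untreated cultures.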

[4] = organism: Mus musculus; assay: Concentration that reduces Friend murine leukemia virus titer by 50%; type: functional, organism-based; in short: as §1
[5] = organism: Mus musculus; assay: Cytotoxicity was evaluated; type: functional
In short: (§2)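 SC-1 cells (1 × 10^4 cells/mL) were seeded, incubated overnight at 37 °C, refed with EMEM-10 and given diluted analogue in triplicate for 72 h at 37 °C. Cells were trypsinized and counted in a Coulter counter. The mean of three wells gave percent of control count, and IC50 was calculated by linear regression.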

[6] = Selectivity index which is the ratio of IC50 to EC50 of R-MuLV.; type: functional
[7] = test system: MC-38; assay: Cytotoxicity was evaluated against C38 solid tumor of mouse at 500 ug/disk.; type: functional; parameters: unit not given beside the values
In short: (§3)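 Disk zone assay: analogue dilutions on 6.5 mm paper disks were placed on dishes with a 0.8% agar bottom layer and a 0.44% soft-agar top layer of tumor cells (≤1 × 10^5/plate) in Fishers-CMRL-1066 with 12% horse serum. Plates were incubated 6-10 days and the inhibition zone was measured by microscope; 200 zone units = 6 mm.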

[8] = test system: L1210; assay: Cytotoxicity was evaluated against L1210 leukemia cell line at 500 ug/disk.; type: functional, Mus musculus; in short: as §3
[9] = test system: PO3; assay: Cytotoxicity was evaluated against PO3 cell line at 1000 ug/disk.
[10] = Cytotoxicity was evaluated against low malignancy line at 500 ug/disk.; type: functional; in short: as §3
[11] = organism: Homo sapiens; assay: Cytotoxicity was evaluated against H125 human solid tumor at 500 ug/disk.; type: functional; in short: as §3
[12] = organism: Homo sapiens; assay: Cytotoxicity was evaluated against PO1 human solid tumor at 500 ug/disk.; type: functional; in short: as §3
[13] = Cytotoxicity was evaluated against CO9 solid tumor of mouse at 500 ug/disk.; type: functional; in short: as §3
[14] = organism: Mus musculus; assay: (§4) Inhibition of incorporation of labeled precursor into macromolecules of noninfected SC-1 cells with the compound at a concentration 300 uM determined against thymidine; type: functional
In short: (§5)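 SC-1 cells seeded in 24-well trays at 1 × 10^4 cells/mL, incubated overnight at 37 °C, then exposed to analogue for 72 h at 37 °C. Labeled thymidine (2.5 µCi), [3H-5,6]uridine or [3H-4,5]leucine was added. After 4 h, cells were washed with cold PBS, lysed in 1% SDS/0.01 M EDTA/0.01 M Tris pH 7.7, and lysates were dried on GF/B filters. Result given as % of untreated incorporation.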

[15] = organism: Mus musculus; assay: Cytotoxicity was evaluated and represented as IC50.; type: functional; in short: as §2
[16] = organism: Mus musculus; assay: (§6) Inhibition of incorporation of labeled precursor into macromolecules of noninfected SC-1 cells with the compound at a concentration 300 uM determined against uridine.; type: functional; in short: as §5
[17] = organism: Mus musculus; assay: (§7) Inhibition of incorporation of labeled precursor into macromolecules of noninfected SC-1 cells with the compound at a concentration 300 uM determined against leucine.; type: functional; in short: as §5
[18] = organism: Mus musculus; assay: (§8) Inhibition of incorporation of labeled precursor into macromolecules of noninfected SC-1 cells with the compound at a concentration 100 uM determined against uridine.; type: functional
In short: (§9)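 Noninfected SC-1 cells were incubated with analogue as in the cytotoxicity setup, and [3H]thymidine, [3H]uridine or [3H]leucine was added. After 4 h, wells were washed with ice-cold PBS and cells were lysed in 1% SDS, 0.01 M EDTA, 0.01 M Tris pH 7.7. Lysates were dried on glass-fiber filters, and label is expressed as percent of incorporation in untreated cells.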

[19] = organism: Mus musculus; assay: (§10) Inhibition of incorporation of labeled precursor into macromolecules of noninfected SC-1 cells with the compound at a concentration 100 uM determined against leucine.; type: functional; in short: as §9
[20] = organism: Mus musculus; assay: (§11) Inhibition of incorporation of labeled precursor into macromolecules of noninfected SC-1 cells with the compound at a concentration 100 uM determined against thymidine; type: functional; in short: as §9
[21] = test system: L1210; assay: Cytotoxicity was evaluated against L1210 leukemia cell line at 1000 ug/disk.; type: functional, Mus musculus; in short: as §3
[22] = test system: PO3; assay: Cytotoxicity was evaluated against PO3 cell line at 1000 ug/disk.; type: functional, Mus musculus; in short: as §3
[23] = organism: Homo sapiens; assay: Cytotoxicity was evaluated against C116 human solid tumor at 500 ug/disk.; type: functional; in short: as §3
[24] = as §4; type: functional; in short: as §5
[25] = as §6; type: functional; in short: as §5
[26] = as §7; type: functional; in short: as §5
[27] = as §8; type: functional; in short: as §9
[28] = as §10; type: functional; in short: as §9
[29] = as §11; type: functional; in short: as §9
[30] = Cytotoxicity was evaluated against low malignancy line at 1000 ug/disk.; type: functional; in short: as §3

SMILES	IC50 [1]	SI [2]	EC50 [3]	EC50 [4]	IC50 [5]	SI [6]	further results
O=c1[nH]c(=O)n2c3c1ncn3CC=CC2	> 1000 µM	–	–	–	–	–	–
Cc1cn([C@H]2C[C@H](N=[N+]=[N-])[C@@H](CO)O2)c(=O)[nH]c1=O [ZIDOVUDINE]	–	17000	0.046 µM	0.035 µM	594 µM	12900	–
Nc1ccn([C@H]2CC[C@@H](CO)O2)c(=O)n1 [ZALCITABINE]	–	> 4.4	13.8 µM	23 µM	> 100 µM	> 7.3	–
Nc1ncnc2c1ncn2CC#CCCl	90 µM	–	–	–	–	–	Cytotoxicity [7]: 950; Cytotoxicity [8]: 930; Cytotoxicity [9]: 520; Cytotoxicity [10]: 950; Cytotoxicity [11]: 900
Cc1cn(C/C=C\CCl)c(=O)[nH]c1=O	46 µM	–	–	–	–	–	Cytotoxicity [12]: 550; Cytotoxicity [13]: 320; Cytotoxicity [8]: 610; Cytotoxicity [10]: 400
Nc1nc(O)c2ncn(C/C=C/CO)c2n1	200 µM	–	–	–	–	–	–
Nc1ncnc2c1ncn2CC#CCO	490 µM	1.7	156 µM	245 µM	–	2.6	Precursor inhibition [14]: 36%; IC50 [15]: 407 µM; Precursor inhibition [16]: 66%; Precursor inhibition [17]: 75%; Precursor inhibition [18]: 67%; Precursor inhibition [19]: 88%; Precursor inhibition [20]: 60%
Nc1ncnc2c1ncn2/C=C\CCO	200 µM	> 1.6	160 µM	194 µM	> 300 µM	> 1.9	–
Nc1ccn([C@@H]2O[C@H](CO)[C@@H](O)[C@@H]2O)c(=O)n1 [CYTARABINE]	0.08 µM	–	–	–	–	–	–
Cc1cn(C/C=C\CO)c(=O)[nH]c1=O	> 1000 µM	–	–	–	–	–	–
Nc1nc(O)c2ncn(CC#CCO)c2n1	210 µM	–	–	–	–	–	Cytotoxicity [21]: 220; Cytotoxicity [22]: 210
Nc1ncnc2c1ncn2CCCCCl	> 440 µM	–	–	–	–	–	–
NC1=NC(N)c2c(ncn2CC#CCO)N1 (stereo not drawn)	200 µM	–	–	–	–	–	–
NC1=NC(N)c2c(ncn2C=C=CCO)N1 (stereo not drawn)	60 µM	2.2	118 µM	118 µM	255 µM	2.2	Cytotoxicity [21]: 150; Cytotoxicity [23]: 200; Cytotoxicity [7]: 180; Cytotoxicity [10]: 40
Nc1ccn(C/C=C/CO)c(=O)n1	> 550 µM	–	–	–	–	–	–
Nc1ncnc2c1ncn2C=C=CCO	150 µM	1.4	87.3 µM	124 µM	168 µM	1.9	Precursor inhibition [24]: 46%; Cytotoxicity [21]: 160; Precursor inhibition [25]: 105%; Precursor inhibition [26]: 79%; Precursor inhibition [27]: 107%; Cytotoxicity [9]: 0; Precursor inhibition [28]: 94%; Precursor inhibition [29]: 80%
Cc1cn(CC#CCCl)c(=O)[nH]c1=O	140 µM	–	–	–	–	–	Cytotoxicity [7]: 630; Cytotoxicity [8]: 520; Cytotoxicity [10]: 610
Cc1cn(C=C=CCO)c(=O)nc1N	620 µM	–	–	–	–	–	Cytotoxicity [21]: 500; Cytotoxicity [23]: 500; Cytotoxicity [7]: 520; Cytotoxicity [30]: 550
NC(=O)c1ncn([C@@H]2O[C@H](CO)[C@@H](O)[C@H]2O)n1 [RIBAVIRIN]	–	6.3	32.1 µM	8.3 µM	52 µM	1.6	–
Nc1nc(O)c2ncn(C/C=C\CO)c2n1	680 µM	–	–	–	–	–	–
